The text below walks through data of ChEMBL document CHEMBL4028857, “Anchimerically Activated ProTides as Inhibitors of Cap-Dependent Translation and Inducers of Chemosensitization in Mantle Cell Lymphoma” (J Med Chem, 2017).

In series [1] the test system is Mino. The series is described as follows: Antiproliferative activity against human Mino cells at […] preincubated for 48 hrs followed by thymidine addition measure after 16 hrs by Thymidine incorporation assay. In kind it is functional, cell-based. Put shortly: (§1)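 MCL lines treated 48 h with compound re-added daily, alone or with co-drug (ibrutinib 25 µM where used), then thymidine added for a further 16 h; proliferation read as thymidine incorporation.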
A general note: Uptake of a labelled nucleoside into DNA is a usual measure of proliferation.

Series [2] deals with T1, Adenosine 5'-monophosphoramidase HINT1 (Homo sapiens, UniProt P49773). The series is described as follows: Prodrug activation in human GRANTA-519 cells assessed as Hint1 mediated 2-amino-7-(2-(4-chlorophenoxy)ethyl)-9-((2R,3R,4S,5R)-3,4-dihydroxy-5-(phosphonooxymethyl)tetrahydrofuran-2-yl)-6-oxo-6,9-dihydro-1H-purin-7-ium formation per 5 million cells at 150 uM after 12 hrs by LC-MS/MS analysis. In kind it is cell-based. In short, it runs like this:
(§2)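 Five million MCL cells in RPMI/10% FBS with penicillin, streptomycin and L-glutamine were exposed to compound (150 µM) for 12 h at 37 °C. Cells were washed in cold PBS, extracted in MeOH/NH4OAc (60:40) with 80 fmol internal standards, freeze-thawed three times, then filtered and dried. Residue was taken up in HEPES for LC-MS/MS, quantified against an internal-standard curve.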

The nature of series [3]: Volume of distribution in Sprague-Dawley rat at 2.5 mg/kg, iv by LC-MS/MS analysis. In kind it is ADME, organism-based. The conditions noted are these: in vivo. In short, it runs like this: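 Female Sprague-Dawley rats (n=3, 250-274 g) with catheters; compound in 0.5% aqueous CMC with 5% DMSO given as a single i.v. injection, 2.5 mg/kg. Blood drawn at 0–480 min into K2EDTA tubes. Plasma precipitated with acetonitrile containing internal standards, then LC-MS/MS in positive MRM mode. Parameters from non-compartmental analysis.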

The target of series [4] is T1, Adenosine 5'-monophosphoramidase HINT1. The series is described as follows: Prodrug activation in human Z138 cells assessed as Hint1 mediated 2-amino-7-(2-(4-chlorophenoxy)ethyl)-9-((2R,3R,4S,5R)-3,4-dihydroxy-5-(phosphonooxymethyl)tetrahydrofuran-2-yl)-6-oxo-6,9-dihydro-1H-purin-7-ium formation per 5 million cells at 150 uM after 12 hrs by LC-MS/MS analysis. It counts as cell-based. In short, it runs like this:
(§3)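 Mantle cell lymphoma cells (five million) grown in RPMI with 10% FBS, penicillin/streptomycin and L-glutamine at 37 °C, 5% CO2, then exposed to 150 µM compound for 12 h at 37 °C. Washed with ice-cold PBS, pellet extracted in MeOH/NH4OAc (60:40) with 80 fmol internal standards, three liquid-N2 freeze–thaw cycles, filtered, dried, redissolved in 20 mM HEPES pH 7.2. Analysed by LC-MS/MS against a standard curve.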

Series [5] has the same target. The experiment in a line: Prodrug activation in human Mino cells assessed as Hint1 mediated 2-amino-7-(2-(4-chlorophenoxy)ethyl)-9-((2R,3R,4S,5R)-3,4-dihydroxy-5-(phosphonooxymethyl)tetrahydrofuran-2-yl)-6-oxo-6,9-dihydro-1H-purin-7-ium formation per 5 million cells at 150 uM after 12 hrs by LC-MS/MS analysis. It counts as cell-based. Put shortly:
as §3

The nature of series [6]: Half life in Sprague-Dawley rat at 2.5 mg/kg, iv by LC-MS/MS analysis. It counts as ADME, organism-based. The note with it: in vivo. In short, it runs like this:
(§4)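 Female Sprague-Dawley rats (250-274 g, n=3, catheterized femoral/jugular veins) dosed once p.o. by gavage (25 mg/kg) then, after a 3-day washout, i.v. (2.5 mg/kg). Formulation: 10 mg/mL in 0.5% aqueous CMC with 5% DMSO. Serial blood draws to 480 min into K2EDTA; plasma protein-precipitated with acetonitrile plus internal standards; LC-MS/MS (positive MRM); non-compartmental PK; %F from dose-normalized AUC per rat.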

Series [7] can be described thus: Oral bioavailability in Sprague-Dawley rat at 25 mg/kg by LC-MS/MS analysis. In kind it is ADME, organism-based. The note with it: in vivo. Put shortly: as §4
Series [8] can be described thus: Clearance in Sprague-Dawley rat at 2.5 mg/kg, iv by LC-MS/MS analysis. The conditions noted are these: Sprague-Dawley, in vivo. It counts as ADME, organism-based. In short, it runs like this: as §4
The test system of series [9] is Rattus norvegicus. The series is described as follows: AUC (0 to 8 hrs) in Sprague-Dawley rat plasma assessed as 2-amino-7-(2-(4-chlorophenoxy)ethyl)-9-((2R,3R,4S,5R)-3,4-dihydroxy-5-(phosphonooxymethyl)tetrahydrofuran-2-yl)-6-oxo-6,9-dihydro-1H-purin-7-ium at 2.5 mg/kg, iv by LC-MS/MS analysis. The note with it: in vivo. Set-up: time < 8 hr, dose 2.5 mg/kg, route intravenous. It counts as ADME, organism-based. In short, it runs like this: as §4

A short description of series [10]: Drug uptake in human Mino cells assessed per 5 million cells at 150 uM after 12 hrs by LC-MS/MS analysis. In kind it is ADME, cell-based. In short, it runs like this: as §2
In series [11] the test system is Plasma. The experiment in a line: Prodrug activation in Sprague-Dawley rat plasma assessed as 2-amino-7-(2-(4-chlorophenoxy)ethyl)-9-((2R,3R,4S,5R)-3,4-dihydroxy-5-(phosphonooxymethyl)tetrahydrofuran-2-yl)-6-oxo-6,9-dihydro-1H-purin-7-ium level at 2.5 mg/kg, iv measured at 5 mins by LC-MS/MS analysis. In kind it is organism-based. The note with it: in vivo. In short, it runs like this:
as §4

The nature of series [12]: AUC (0 to 8 hrs) in Sprague-Dawley rat plasma at 25 mg/kg, po by LC-MS/MS analysis. It counts as ADME, organism-based. Set-up: time < 8 hr, dose 25 mg/kg, route oral. In short, it runs like this: as §4
The test system of series [13] is Z-138. The experiment in a line: Drug uptake in human Z138 cells assessed per 5 million cells at 150 uM after 12 hrs by LC-MS/MS analysis. It counts as ADME, cell-based. The conditions noted are these: z-138, 12 h. Put shortly: as §2
Series [14] can be described thus: AUC (0 to 8 hrs) in Sprague-Dawley rat plasma at 2.5 mg/kg, iv by LC-MS/MS analysis. It counts as ADME, organism-based. Set-up: time < 8 hr, dose 2.5 mg/kg, route intravenous. In short, it runs like this:
as §4

Series [15] concerns Granta-519. The series is described as follows: Drug uptake in human GRANTA-519 cells assessed per 5 million cells at 150 uM after 12 hrs by LC-MS/MS analysis. It counts as ADME, cell-based. The conditions noted are these: granta-519, 12 h. Put shortly: as §2
In series [16] the target is Eukaryotic translation initiation factor 4E-binding protein 1 (Homo sapiens) (UniProt Q13541). The experiment in a line: Inhibition of 4EBP1 phosphorylation at Thr 37/46 residues in human Mino cells at 10 to 25 uM after 48 hrs by Western blot analysis. It counts as cell-based. Put shortly:
(§5)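 MCL cell lines treated with ProTide 48 h. Lysates were protein-quantified, then immunoblotted.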
On the technique in general: A western blot detects proteins with antibodies after separation by electrophoresis.

The target is the same in series [17]. The experiment in a line: Inhibition of 4EBP1 phosphorylation at Ser 65 residues in human Mino cells at 10 to 25 uM after 48 hrs by Western blot analysis. It counts as cell-based. Put shortly: as §5
The target in series [18] is Eukaryotic translation initiation factor 4E (Homo sapiens) (UniProt P06730). The experiment in a line: Inhibition of eIF4E in human Mino cells assessed as down regulation of c-Myc protein expression at 10 to 25 uM after 48 hrs by Western blot analysis. In kind it is cell-based. In short, it runs like this: as §5
Sequence of Eukaryotic translation initiation factor 4E (Homo sapiens) (P06730 whole entry): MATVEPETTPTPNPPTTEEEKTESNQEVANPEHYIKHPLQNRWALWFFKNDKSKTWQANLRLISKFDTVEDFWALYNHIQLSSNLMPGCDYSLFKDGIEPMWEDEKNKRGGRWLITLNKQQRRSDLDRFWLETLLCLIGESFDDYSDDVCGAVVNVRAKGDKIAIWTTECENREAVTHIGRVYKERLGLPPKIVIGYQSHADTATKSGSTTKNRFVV
Series [19] in a line: Cytotoxicity against human Mino cells assessed as reduction in cell survival at 25 uM after 48 hrs by Annexin V/propidium iodide based flow cytometric analysis. Put shortly: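 MCL cell lines exposed to ProTide 48 h, re-dosed daily. Survival read by Annexin V/PI staining on flow cytometry.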
In series [20] the test system is Mino. The series is described as follows: Antiproliferative activity against human Mino cells at 25 uM preincubated for 48 hrs followed by thymidine addition measure after 16 hrs by Thymidine incorporation assay. In kind it is functional, cell-based. Put shortly: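 MCL cell lines exposed to ProTide 48 h with fresh compound added every day, then thymidine added for a further 16 h. Proliferation read as thymidine incorporation.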

Series [21] in a line: Half life in HEPES buffer at 80 uM at pH 7.2 by RP-HPLC analysis. It counts as physicochemical. Put shortly: (§6)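 Compound at 80 µM in 20 mM HEPES (pH 7.2 or 2.0) incubated at 37 °C; aliquots analyzed by RP-HPLC at 0, 1, 4, 6, 12, 18 and 24 h to follow methylthioalkyl deprotection and derive half-life.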
Series [22] relates to Mino. The series is described as follows: Antiproliferative activity against human Mino cells at 100 uM preincubated for 48 hrs followed by thymidine addition measure after 16 hrs by Thymidine incorporation assay. It counts as functional, cell-based. In short, it runs like this:
as §1

A short description of series [23]: Half life in HEPES buffer at 80 uM at pH 2 by RP-HPLC analysis. It counts as physicochemical. In short, it runs like this: as §6

Calls of active or inactive are those of the source. No cut-off for these calls is given here. Bounds are passed on as bounds.

T1 sequence (P49773 whole entry): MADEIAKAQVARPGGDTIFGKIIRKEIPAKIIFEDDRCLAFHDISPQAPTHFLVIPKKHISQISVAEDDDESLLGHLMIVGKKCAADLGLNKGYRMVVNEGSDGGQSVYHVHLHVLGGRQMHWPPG
Sequence of Eukaryotic translation initiation factor 4E-binding protein 1 (Homo sapiens) (Q13541 whole entry): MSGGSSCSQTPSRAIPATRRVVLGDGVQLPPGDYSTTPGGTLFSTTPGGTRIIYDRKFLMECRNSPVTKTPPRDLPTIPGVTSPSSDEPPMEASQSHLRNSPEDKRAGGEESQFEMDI

As for `COc1cccc2c1C(=O)c1c(O)c3c(c(O)c1C2=O)C[C@@](O)(C(=O)CO)C[C@@H]3O[C@H]1C[C@H](N)[C@H](O)[C@H](C)O1`, the outcome in series [1] was inactive.
What is called Vd is a proportionality between amount in the body and measured concentration, not a real space. Higher therefore signals extensive tissue distribution. Usually half-life stands for how long it takes for the measured level to halve. What is called bioavailability is the share of a dose that reaches the circulation, judged against a reference dose that is usually intravenous. A lower bioavailability goes with poor availability. In general, clearance refers to the volume of plasma or blood freed of the substance per unit of time. A low value points to a low capacity for elimination. In general, AUC refers to the area under the concentration-time curve, a measure of exposure. For orientation: AUC(0-t) means exposure summed from dosing to a finite time, without extrapolation to infinity. The low end stands for low exposure, the high end for high exposure. Turning to `Nc1nc2c(c(=O)[nH]1)[n+](CCOc1ccc(Cl)cc1)cn2[C@@H]1O[C@H](COP(=O)(O)NCCc2c[nH]c3ccccc23)[C@@H](O)[C@H]1O`, the Drug metabolism in series [2] is 5.23 pmol; in series [4], 0.523 pmol; in series [5] it was 7.49 pmol; in series [11] it was 583 ng/mL. The Vd in series [3] was determined as 70 L/kg. The half-life in series [6] was 2.72 h. This compound gave a bioavailability in [7] of under 1%. The same compound had a clearance in series [8] of 300 mL/min/kg. The AUC in series [9] is 13.1 µg·min/mL. The Drug uptake stood at 0.59 pmol in series [10], 0.163 pmol in series [13] and 1.52 pmol in series [15]. In addition, the AUC(0-t) at 8 h in series [12] is 31.7 ng·h/mL; in series [14], 147 ng·h/mL.
With `C=CC(=O)N1CCC[C@@H](n2nc(-c3ccc(Oc4ccccc4)cc3)c3c(N)ncnc32)C1` [IBRUTINIB], the inhibition entry in series [16] was “inactive”. The inhibition entry in series [17] and in [18] was “Active” in each case. Further, the Activity entry in [19] is recorded as “Non-Toxic”. In addition, the result in series [20] was inactive.
For the compound `CSCCCOP(=O)(NCCc1c[nH]c2ccccc12)OC[C@H]1O[C@@H](n2c[n+](CCOc3ccc(Cl)cc3)c3c(=O)[nH]c(N)nc32)[C@H](O)[C@@H]1O` (some centres undefined), in [21], the half-life at 80 µM was over 60 h.
In the case of `C[C@@H]1C[C@H]2[C@@H]3CCC4=CC(=O)C=C[C@]4(C)[C@@]3(F)[C@@H](O)C[C@]2(C)[C@@]1(O)C(=O)CO`, the outcome in series [22] was Active.
Consider `CSCCCCOP(=O)(NCCc1c[nH]c2ccccc12)OC[C@H]1O[C@@H](n2c[n+](CCOc3ccc(Cl)cc3)c3c(=O)[nH]c(N)nc32)[C@H](O)[C@@H]1O` (some centres undefined), for which the half-life at 80 µM in series [23] is 13 h; in [21], 10.4 h.
